Rows were chosen to be rich in hits. Some 2.6% of all compounds tested hit in one or more screens of this group.
Rin1 Abl inh: inhibitors of Rin1-Abl protein binding, primary screen, biochemical, TR-FRET. inhibition, % at 7.35 µM. 360,000 tested, 0.4% active. Tyrosine-protein kinase ABL1 (Homo sapiens) + Ras and Rab interactor 1 (Homo sapiens), …; in the data active = inhibition above about 5%, passing the limit was not always enough
Target sequence (P00519 whole entry, looked up): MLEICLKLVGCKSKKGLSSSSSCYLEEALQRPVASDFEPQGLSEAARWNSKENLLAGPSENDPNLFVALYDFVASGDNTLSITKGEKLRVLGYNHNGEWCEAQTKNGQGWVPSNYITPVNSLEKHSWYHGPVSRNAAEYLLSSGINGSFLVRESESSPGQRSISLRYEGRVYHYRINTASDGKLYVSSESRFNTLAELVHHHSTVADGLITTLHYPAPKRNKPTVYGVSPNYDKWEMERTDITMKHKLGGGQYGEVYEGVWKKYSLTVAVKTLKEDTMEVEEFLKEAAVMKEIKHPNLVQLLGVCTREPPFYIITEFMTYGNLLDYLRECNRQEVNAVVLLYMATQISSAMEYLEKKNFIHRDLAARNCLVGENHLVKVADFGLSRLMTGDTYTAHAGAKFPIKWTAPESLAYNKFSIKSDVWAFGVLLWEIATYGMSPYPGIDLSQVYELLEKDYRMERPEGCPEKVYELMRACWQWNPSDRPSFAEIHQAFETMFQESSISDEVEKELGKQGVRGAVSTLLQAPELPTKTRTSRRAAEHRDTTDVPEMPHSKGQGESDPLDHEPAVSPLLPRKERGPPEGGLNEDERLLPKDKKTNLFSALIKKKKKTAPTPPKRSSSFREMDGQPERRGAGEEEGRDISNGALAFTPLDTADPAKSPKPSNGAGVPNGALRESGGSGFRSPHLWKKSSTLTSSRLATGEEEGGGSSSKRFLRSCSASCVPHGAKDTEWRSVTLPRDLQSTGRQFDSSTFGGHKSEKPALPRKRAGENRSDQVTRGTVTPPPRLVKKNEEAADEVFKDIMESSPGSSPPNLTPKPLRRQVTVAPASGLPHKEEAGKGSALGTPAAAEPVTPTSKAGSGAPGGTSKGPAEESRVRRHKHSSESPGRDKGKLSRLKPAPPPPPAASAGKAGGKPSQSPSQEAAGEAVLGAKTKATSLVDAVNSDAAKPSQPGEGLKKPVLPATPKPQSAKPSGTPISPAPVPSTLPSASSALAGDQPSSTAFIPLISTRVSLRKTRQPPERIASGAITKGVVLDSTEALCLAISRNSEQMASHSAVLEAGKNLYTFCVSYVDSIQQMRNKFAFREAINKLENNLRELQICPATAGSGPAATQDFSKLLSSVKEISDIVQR
Target sequence (Q13671 whole entry, looked up): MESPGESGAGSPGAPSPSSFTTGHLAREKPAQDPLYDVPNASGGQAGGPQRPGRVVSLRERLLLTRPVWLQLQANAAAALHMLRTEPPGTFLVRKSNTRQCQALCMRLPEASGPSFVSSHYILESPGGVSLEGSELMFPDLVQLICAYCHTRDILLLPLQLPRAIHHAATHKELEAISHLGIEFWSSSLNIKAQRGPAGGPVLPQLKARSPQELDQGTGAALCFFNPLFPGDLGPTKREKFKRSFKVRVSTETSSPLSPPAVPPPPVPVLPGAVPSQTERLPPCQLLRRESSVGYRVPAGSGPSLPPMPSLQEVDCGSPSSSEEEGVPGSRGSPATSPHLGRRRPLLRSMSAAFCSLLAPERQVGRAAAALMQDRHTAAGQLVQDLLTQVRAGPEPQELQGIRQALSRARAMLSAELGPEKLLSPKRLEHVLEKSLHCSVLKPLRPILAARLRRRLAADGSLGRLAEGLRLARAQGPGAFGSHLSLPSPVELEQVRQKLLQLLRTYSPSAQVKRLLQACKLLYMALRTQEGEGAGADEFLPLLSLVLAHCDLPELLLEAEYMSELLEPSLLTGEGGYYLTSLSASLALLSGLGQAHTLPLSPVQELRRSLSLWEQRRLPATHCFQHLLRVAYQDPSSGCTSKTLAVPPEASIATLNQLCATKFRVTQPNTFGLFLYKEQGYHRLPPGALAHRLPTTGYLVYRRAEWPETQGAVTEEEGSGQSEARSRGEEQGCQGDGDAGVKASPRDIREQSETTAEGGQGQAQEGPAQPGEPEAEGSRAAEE
Rce1 inh: yeast Rce1p protease inhibitors, primary screen, biochemical, fluorescence, cell-free homogeneous; 290,000 tested, 0.27% active; calls only; yeast membranes, quenched prenylated peptide cleavage fluorescence; AID 2563, 2010; CAAX prenyl protease 2 (Saccharomyces cerevisiae (strain ATCC 204508 / S288c)), Q03530;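 active = fall in fluorescence gain of 50% or more versus controls, with final raw signal at or below 3038400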;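 also: plate controls were neutral control wells for no effect and wells lacking membranes for full effect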
Myeloid diff 2: induction of myeloid progenitor differentiation, primary screen, cell-based, flow cytometry, MLPCN library. ER-HoxA9 myeloid progenitors, lysozyme-GFP differentiation. calls only at 10 µM. 360,000 tested, 1% active. AID 624256, 2012;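 active = normalized GFP-positive differentiation at or above the plate's own cutoff, the solvent-only control mean plus 3 SD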;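 also: cells exposed to compound for four days before flow analysis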
SKN-1 inh: suppressors of acrylamide-induced Pgst-4::GFP reporter in worms, primary screen, SKN-1 inhibitor project, whole organism, uHTS, GFP/RFP fluorescence ratio, strain VP596. C. elegans VP596 Pgst-4::GFP/RFP ratio, 24 h. inhibition, % at 21.8 µM. 360,000 tested, 0.49% active. AID 624304, 2012;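 active = interference check ratio from 0.5 to 1.5 plus GFP to RFP signal ratio inhibition reaching or exceeding a fixed threshold, cut at about 30% in these data, passing the limit was not always enough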
T cell HTS: modulators of CD8 T cell-vesicle binding, primary screen, mouse 2C CD8+ T cells, flow cytometry; 330,000 tested, 0.068% active; 2C CD8+ T cell-vesicle binding; stronger effect = lower value; AID 2052, 2009; response (vesicle binding), % at 7 µM;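 active = response, share of CD8 T cells binding vesicles, and their 90th percentile fluorescence all below set limits, cut at about 80% in these data, passing the limit was not always enough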;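 also: values below 100% mean blocked vesicle binding to the CD8+ T cells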
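incubation = binding step 1.5 h, 37 °C, antibody labelling 20 min, ice | test system = 2C mouse CD8+ T cells | read-out basis = percent CD8+ FL2 mean versus row control | controls = Peptide-free naked vesicles (low) and QL9 vesicles with 0.7% DMSO vehicle (high) | detection = flow cytometry of vesicle-bound cells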
GRK2 inh: compounds blocking aptamer binding on GRK2 – biochemical, human GRK2, bead flow cytometry, HTS, primary screen; Beta-adrenergic receptor kinase 1 (Homo sapiens), P25098; FAM-aptamer displacement from GRK2; inhibition of aptamer binding, % at 10 µM; 330,000 tested, 0.59% active;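 active = inhibition of aptamer binding above 40%, roughly 3 SD of noise, on plates passing a quality check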;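 also: median bead fluorescence of bound FAM aptamer so fluorescent compounds give negative values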
Active calls of the source: *; i = inactive; ? = inconclusive; / = no result shown; + = active, no number.

SMILES	Rin1 Abl inh	Rce1 inh	Myeloid diff 2	SKN-1 inh	T cell HTS	GRK2 inh
CC(=O)N[C@@H](C)c1nc2ccccc2n1CCCN1CCN(c2nc(-c3ccc(C)cc3)cs2)CC1	4	+	?	0	550	0
CCCCCCCCCCOC(=O)Cn1c(COc2ccccc2C)[n+](C)c2ccccc21	1	+	i	-3	88	0
COC(=O)C[C@@H]1C=C[C@H](NC(=O)Cc2ccccn2)[C@@H](CO)O1	/	/	i	20	/	/
COc1ccc(/C=N/NC(=O)c2ccc(CSc3nc(C)cc(C)n3)cc2)c(OC)c1OC	2	i	+	-5	241	2
CC(=O)N1CCc2cc(S(=O)(=O)CCC(=O)Nc3ccccc3F)ccc21	2	i	+	5	455	0
Cc1c(N=C2N=C(NC(=O)c3cccs3)c3ccccc32)c(=O)n(-c2ccccc2)n1C	1	/	i	39*	215	0
COc1ccc(-c2cc(C(F)(F)F)n3nc(C(=O)Nc4c(C)n(C)n(-c5ccccc5)c4=O)cc3n2)cc1	1	/	i	3	/	/
S=C(Nc1ccccc1)Nc1nc2ccccc2n1CCOc1ccccc1	0	i	i	41*	306	2
CCOc1ccc2nc(SCC(=O)NNC(=O)c3ccco3)c(C)cc2c1	1	i	i	15	402	6
CCOC(=O)c1cc(-c2ccc(/C=C3/C(=O)N(c4ccc(C(=O)O)cc4)N=C3C)o2)ccc1Cl	-1	i	+	18	235	4
CCCN(CCC)C(=O)C[n+]1cccc(/C=N/O)c1	0	i	i	5	317	49*
Cc1ccc(-c2csc(-c3ccncc3)n2)cc1	-3	i	i	41*	114	2
Fc1ccc(OCc2nc3ccccc3s2)cc1	-3	i	i	38*	179	0
N#CCc1nc2ccc(S(=O)(=O)N3CCOCC3)cc2s1	-4	i	+	-7	196	0
O=C(CCl)N1c2ccccc2Oc2ccc3ccccc3c21	-12	/	+	80	/	/
CCC1=NN2C(=N)/C(=C\c3ccc(OCc4cc(=O)n5nc(CC)sc5n4)c(OC)c3)C(=O)N=C2S1	0	i	i	-2	/	/
O=C(NC1CCCCC1)C(c1ccc(O)cc1)N(C(=O)c1cnccn1)c1cccc(F)c1 (centres undefined)	1	i	i	13	251	0
COC/C=C/C1=CC2=CC(=O)C(C)(O)C(=O)C2=CO1 (centres undefined)	/	i	/	/	886	87*
Cc1cc(=O)oc2c3c(cc(OCC(=O)N[C@@H](CC(C)C)C(=O)O)c12)OC(C)(C)CC3	0	i	i	8	605	0
COC1=CC2(O)CCCC2=CC1=O (centres undefined)	-1	i	+	-4	346	1
CSCC[C@H](N)C(=O)N1CCC(C(=O)N[C@H](C(=O)NCc2ccccc2F)C(C)C)CC1	-1	i	i	22	137	0
Clc1ccc(C(Cn2ccnc2)OCc2c(Cl)cccc2Cl)c(Cl)c1 (centres undefined)	0	/	+	26	663	1
COc1cccc(-c2nc3nc(C)cc(C)n3c2Nc2ccc3c(c2)OCCO3)c1	/	/	i	-10	/	/
CC(C)(C)NC(=O)COc1ccc(CNCc2cccnc2)cc1	-4	i	i	-1	375	1
COc1ccccc1NC(=O)/C(=C\c1cccnc1)NC(=O)c1ccc(C)cc1	0	+	i	6	242	1
SMILES	Rin1 Abl inh	Rce1 inh	Myeloid diff 2	SKN-1 inh	T cell HTS	GRK2 inh
Cc1cc(C)nc(SCC(=O)NCc2ccco2)n1	1	i	i	-6	438	4
N#C/C(=C(/O)COc1ccccc1)c1nc2ccccc2s1	3	i	i	-5	264	1
Cc1nc2ccc(S(=O)(=O)NC(C(=O)NC3CCCC3)C(C)C)cc2s1 (centres undefined)	-2	i	i	-2	246	2
CC(C)OCCCn1c(=N)c(C(N)=S)cc2c(=O)n3ccccc3nc21	-2	i	+	-9	345	21
CC(C)CCC(CCNCc1ccccn1)c1ccc2c(c1)OCO2 (centres undefined)	2	i	+	-7	196	0
O=C(NCCOc1ccc(Cl)cc1)c1ccc2ccccc2n1	-1	i	i	39*	401	4
Cc1cc(OCc2nc(-c3cccs3)no2)cc(C)c1Cl	-1	i	i	-1	174	0
COc1ccc(S(=O)(=O)N2CCCCC2)cc1C(=O)Nc1cc(C)on1	-1	i	i	9	448	1
O=C(CNC(=O)c1ccc(Br)o1)NCC1CCCCC1	5	/	i	-14	294	0
O=C(NC(Cc1c[nH]c2ccccc12)C(=O)O)OCC1c2ccccc2-c2ccccc21 (centres undefined)	1	/	i	-1	/	/
Fc1ccc(-c2nnc(-c3ccc(Cl)cc3Cl)o2)cc1	3	i	i	48*	472	0
CSc1ccccc1N=CC1=C(O)CC(C)(C)CC1=O	1	i	i	-7	412	0
Cc1cccc2cc3c(N)c(C(=O)N4CCc5ccccc54)sc3nc12	-1	i	+	11	183	1
CC(=O)N1CC2([N+](=O)[O-])CN(C(C)=O)CC([N+](=O)[O-])(C1)C2(C)C	-4	i	i	-1	268	0
O=C(Nc1ccc(F)c(F)c1)C1CCCN(S(=O)(=O)c2cccc3nonc23)C1 (centres undefined)	-4	i	+	-15	211	0
O=C(CNCc1ccccn1)Nc1ccc([N+](=O)[O-])cc1C(=O)Nc1ccccc1F	1	i	i	12	301	3
Oc1ccc(C[C@H]2CN([C@@H](Cc3cccc(O)c3)CN3CCC[C@@H]3CN3C(=S)NC[C@@H]3Cc3ccccc3)C(=S)N2CC2CCCCC2)cc1	5	/	+	11	/	/
CCn1nnnc1SCC(=O)Nc1nc(C)c(C)s1	0	+	i	-3	414	4
CCOC(=O)c1c(S(=O)(=O)NCc2ccc(OC)cc2)c(C)n(C)c1C	1	i	i	-5	492	3
Cc1cc(C(=O)N2CCCC(CO)(Cc3ccc(F)cc3F)C2)nn1C (centres undefined)	1	/	+	3	/	/
CC1=NN(c2cccc(Cl)c2)C(=O)C1	32*	i	i	7	480	0
COCCn1c(N/N=C(C)/C=C/c2ccccc2)nc2c1c(=O)[nH]c(=O)n2C	/	i	/	/	262	0
COc1cccc(OCCNC(=O)c2ccc(C)cc2)c1	2	i	+	-2	74	1

High-throughput results from PubChem BioAssay.
